Test results as given in ChEMBL document CHEMBL4229372, “Synthesis and anti-mitotic activity of 2,4- or 2,6-disubstituted- and 2,4,6-trisubstituted-2H-pyrazolo[4,3-c]pyridines” (2018).
The source made the active and inactive calls. No cut-off for these calls is given here.

Key:
K562 [1] = experiment: Cell cycle arrest in human K562 cells assessed as accumulation at S phase at 10 uM after 24 hrs by propidium iodide staining-based flow cytometric analysis (reference value: 50.3%); format: functional
MCF7 [2] = experiment: Cell cycle arrest in human MCF7 cells assessed as accumulation at sub G1 phase at 10 uM after 24 hrs by propidium iodide staining-based flow cytometric analysis (reference value: 7.1%); format: functional
Summary of the method: (§1)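 MCF-7 cells in DMEM with 10% FBS and penicillin/streptomycin at 37 °C, 5% CO2. Asynchronous cells were treated 24 h, PBS-washed, trypsinized and quenched with 0.1% trypsin inhibitor. Staining used 5× citrate/IGEPAL/spermine/Tris buffer (pH 7.6) with 50 μg/mL propidium iodide. DNA content was read by 488 nm flow cytometry and cell-cycle phases modelled.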

K562 [3] = experiment: Cell cycle arrest in human K562 cells assessed as accumulation at sub G1 phase at 10 uM after 24 hrs by propidium iodide staining-based flow cytometric analysis (reference value: 15%); format: functional
MCF7 [4] = experiment: Cell cycle arrest in human MCF7 cells assessed as accumulation at S phase at 10 uM after 24 hrs by propidium iodide staining-based flow cytometric analysis (reference value: 34.1%); format: functional; summary of the method: as §1
K562 [5] = experiment: Growth inhibition of human K562 cells after 72 hrs by Calcein AM dye based fluorescence assay; format: functional; settings: K562, 72 h
Summary of the method: (§2)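 Cells in DMEM with 10% FBS at 37 °C, 5% CO2, treated in triplicate with six doses for 72 h. Calcein AM was added for 1 h and live-cell fluorescence read at 485/538 nm. GI50 was taken from dose-response curves.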

MCF7 [6] = experiment: Cell cycle arrest in human MCF7 cells assessed as accumulation at G1 phase at 10 uM after 24 hrs by propidium iodide staining-based flow cytometric analysis (reference value: 60.7%); format: functional; summary of the method: as §1
K562 [7] = experiment: Cell cycle arrest in human K562 cells assessed as accumulation at G1 phase at 10 uM after 24 hrs by propidium iodide staining-based flow cytometric analysis (reference value: 34.6%); format: functional
MCF7 [8] = experiment: Cell cycle arrest in human MCF7 cells assessed as accumulation at G2/M phase at 10 uM after 24 hrs by propidium iodide staining-based flow cytometric analysis (reference value: 5.3%); format: functional; summary of the method: as §1
[9] = biological target: Cyclin-dependent kinase 1 (Homo sapiens) (UniProt P06493); experiment: Inhibition of CDK1 (unknown origin)
Cyclin-dependent kinase 1 (Homo sapiens), sequence (P06493 whole entry, looked up): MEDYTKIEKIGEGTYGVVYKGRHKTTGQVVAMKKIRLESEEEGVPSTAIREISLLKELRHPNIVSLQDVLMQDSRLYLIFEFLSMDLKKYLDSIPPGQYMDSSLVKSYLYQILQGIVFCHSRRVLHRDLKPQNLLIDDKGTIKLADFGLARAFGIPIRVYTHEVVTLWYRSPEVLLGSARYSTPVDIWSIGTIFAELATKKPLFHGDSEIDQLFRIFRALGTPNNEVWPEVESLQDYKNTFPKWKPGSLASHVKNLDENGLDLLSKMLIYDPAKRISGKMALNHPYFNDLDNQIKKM

MCF7 [10] = experiment: Growth inhibition of human MCF7 cells after 72 hrs by Calcein AM dye based fluorescence assay; format: functional; settings: MCF7, 72 h; summary of the method: as §2
K562 [11] = experiment: Cell cycle arrest in human K562 cells assessed as accumulation at G2/M phase at 10 uM after 24 hrs by propidium iodide staining-based flow cytometric analysis (reference value: 15%); format: functional
MCF7 [12] = experiment: Cell cycle arrest in human MCF7 cells assessed as accumulation at G2/M phase at 0.25 uM after 24 hrs by propidium iodide staining-based flow cytometric analysis (reference value: 5.3%); format: functional; summary of the method: as §1
K562 [13] = experiment: Cell cycle arrest in human K562 cells assessed as accumulation at G2/M phase at 0.25 uM after 24 hrs by propidium iodide staining-based flow cytometric analysis (reference value: 15%); format: functional
MCF7 [14] = experiment: Cell cycle arrest in human MCF7 cells assessed as accumulation at G1 phase at 0.25 uM after 24 hrs by propidium iodide staining-based flow cytometric analysis (reference value: 60.7%); format: functional; summary of the method: as §1
MCF7 [15] = experiment: Cell cycle arrest in human MCF7 cells assessed as accumulation at S phase at 0.25 uM after 24 hrs by propidium iodide staining-based flow cytometric analysis (reference value: 34.1%); format: functional; summary of the method: as §1
K562 [16] = experiment: Cell cycle arrest in human K562 cells assessed as accumulation at sub G1 phase at 0.25 uM after 24 hrs by propidium iodide staining-based flow cytometric analysis (reference value: 15%); format: functional
K562 [17] = experiment: Cell cycle arrest in human K562 cells assessed as accumulation at G1 phase at 0.25 uM after 24 hrs by propidium iodide staining-based flow cytometric analysis (reference value: 34.6%); format: functional
K562 [18] = experiment: Cell cycle arrest in human K562 cells assessed as accumulation at S phase at 0.25 uM after 24 hrs by propidium iodide staining-based flow cytometric analysis (reference value: 50.3%); format: functional
MCF7 [19] = experiment: Cell cycle arrest in human MCF7 cells assessed as accumulation at sub G1 phase at 0.25 uM after 24 hrs by propidium iodide staining-based flow cytometric analysis (reference value: 7.1%); format: functional; summary of the method: as §1
MCF7 [20] = experiment: Cell cycle arrest in human MCF7 cells assessed as accumulation at S phase at 83 nM after 24 hrs by propidium iodide staining-based flow cytometric analysis (reference value: 34.1%); format: functional; summary of the method: as §1
MCF7 [21] = experiment: Cell cycle arrest in human MCF7 cells assessed as accumulation at G1 phase at 83 nM after 24 hrs by propidium iodide staining-based flow cytometric analysis (reference value: 60.7%); format: functional; summary of the method: as §1
MCF7 [22] = experiment: Cell cycle arrest in human MCF7 cells assessed as accumulation at G2/M phase at 83 nM after 24 hrs by propidium iodide staining-based flow cytometric analysis (reference value: 5.3%); format: functional; summary of the method: as §1
K562 [23] = experiment: Cell cycle arrest in human K562 cells assessed as accumulation at G2/M phase at 83 nM after 24 hrs by propidium iodide staining-based flow cytometric analysis (reference value: 15%); format: functional
MCF7 [24] = experiment: Cell cycle arrest in human MCF7 cells assessed as accumulation at sub G1 phase at 83 nM after 24 hrs by propidium iodide staining-based flow cytometric analysis (reference value: 7.1%); format: functional; summary of the method: as §1
K562 [25] = experiment: Cell cycle arrest in human K562 cells assessed as accumulation at sub G1 phase at 83 nM after 24 hrs by propidium iodide staining-based flow cytometric analysis (reference value: 15%); format: functional
K562 [26] = experiment: Cell cycle arrest in human K562 cells assessed as accumulation at S phase at 83 nM after 24 hrs by propidium iodide staining-based flow cytometric analysis (reference value: 50.3%); format: functional
K562 [27] = experiment: Cell cycle arrest in human K562 cells assessed as accumulation at G2/M phase assessed as accumulation of histone H3 phosphorylation at serine 10 residues at 40 ng/ml uM after 24 hrs by propidium iodide staining-based flow cytometric analysis (reference value: 2.2%); format: functional
K562 [28] = experiment: Cell cycle arrest in human K562 cells assessed as accumulation at G1 phase at 83 nM after 24 hrs by propidium iodide staining-based flow cytometric analysis (reference value: 34.6%); format: functional

Row | SMILES | GI50 (K562 [5]) [µM] | inhibition [9] | GI50 (MCF7 [10]) [µM] | Activity (K562 [1]) [%] | Activity (MCF7 [2]) [%] | Activity (K562 [3]) [%] | Activity (MCF7 [4]) [%] | Activity (MCF7 [6]) [%] | Activity (K562 [7]) [%] | Activity (MCF7 [8]) [%] | Activity (K562 [11]) [%] | other results
1 | CC(C)c1nccc2nn(-c3ccccc3)cc12 | > 100 | inactive | 98.8 |  |  |  |  |  |  |  |  | 
2 | Cn1cc2cnc(-c3ccccc3)cc2n1 | > 100 | inactive | > 100 |  |  |  |  |  |  |  |  | 
3 | c1ccc(-n2cc3cnccc3n2)cc1 | > 100 | inactive | > 100 |  |  |  |  |  |  |  |  | 
4 | c1ccc(-n2cc3cnc(C4CC4)cc3n2)cc1 | 60.5 | inactive | 69.3 | 52.2 | 7.5 | 19.6 | 29.4 | 64.7 | 32.3 | 5.9 | 15.5 | 
5 | CC(=O)c1c(C)c2cnc(Nc3ccc(N4CCNCC4)cn3)nc2n(C2CCCC2)c1=O [PALBOCICLIB] |  |  |  |  |  |  |  |  |  |  |  | Activity (MCF7 [12]): 4.6%; Activity (K562 [13]): 15.9%; Activity (MCF7 [14]): 90%; Activity (MCF7 [15]): 5.5%; Activity (K562 [16]): 35%; Activity (K562 [17]): 54%; Activity (K562 [18]): 30.1%; Activity (MCF7 [19]): 7.5%
6 | COC(=O)Nc1nc2cc(C(=O)c3cccs3)ccc2[nH]1 [NOCODAZOLE] |  |  |  |  |  |  |  |  |  |  |  | Activity (MCF7 [20]): 49.9%; Activity (MCF7 [21]): 14.4%; Activity (MCF7 [22]): 35.7%; Activity (K562 [23]): 69.7%; Activity (MCF7 [24]): 32.1%; Activity (K562 [25]): 49.4%; Activity (K562 [26]): 26.8%; Activity (K562 [27]): 33.2%; Activity (K562 [28]): 3.6%
7 | OCCc1cc2nn(-c3ccccc3)cc2cn1 | > 100 | inactive | > 100 |  |  |  |  |  |  |  |  | 
8 | Cc1nccc2nn(-c3ccccc3)cc12 | > 100 | inactive | > 100 |  |  |  |  |  |  |  |  | 
9 | Cc1nc(CCO)cc2nn(-c3ccccc3)cc12 | > 100 | inactive | > 100 |  |  |  |  |  |  |  |  | 

Second part, led by results:

Row | GI50 (K562 [5]) [µM] | inhibition [9] | GI50 (MCF7 [10]) [µM] | SMILES | Activity (K562 [1]) [%] | Activity (MCF7 [2]) [%] | Activity (K562 [3]) [%] | Activity (MCF7 [4]) [%] | Activity (MCF7 [6]) [%] | Activity (K562 [7]) [%] | Activity (MCF7 [8]) [%] | Activity (K562 [11]) [%] | other results
10 | 25.9 | inactive | 63.5 | Cc1nc(C2CC2)cc2nn(-c3ccccc3)cc12 | 45.8 | 9 | 15.3 | 30.2 | 63.6 | 34.7 | 6.3 | 19.6 | 
11 | 8.3 | inactive | 9.8 | c1ccc(-n2cc3cnc(-c4ccsc4)cc3n2)cc1 | 37.3 | 24.2 | 34.2 | 29.1 | 39.5 | 21.7 | 31.4 | 41.1 | 
12 | 12.9 | inactive | 33.3 | CCCCc1cc2nn(-c3ccccc3)cc2c(C(C)C)n1 | 44.2 | 7.8 | 47.1 | 24.5 | 66.1 | 26.7 | 9.4 | 29 | 
13 | 6.3 | inactive | 11 | Cc1nc(-c2ccccc2)cc2nn(-c3ccccc3)cc12 | 36.1 | 11.9 | 46.2 | 20.5 | 65.5 | 13.7 | 14.1 | 50.2 | 
14 | 3.4 | inactive | 4.8 | c1ccc(-c2cc3nn(-c4ccccc4)cc3cn2)cc1 | 5.5 | 14.3 | 43 | 26.2 | 56.8 | 19.8 | 17 | 74.7 | 
15 | 36.8 | inactive | 91 | CC(C)c1nc(-c2ccccc2)cc2nn(-c3ccccc3)cc12 | 46.6 | 6.7 | 21.3 | 30.6 | 62.6 | 35.1 | 6.9 | 18.3 | 
16 | 10 | inactive | 22.2 | Cc1nc(-c2ccsc2)cc2nn(-c3ccccc3)cc12 | 29.2 | 22.7 | 45.7 | 31.2 | 37.2 | 26.2 | 31.6 | 44.6 | 
17 | 8.5 | inactive | 11.1 | CCCCc1cc2nn(-c3ccccc3)cc2c(C)n1 | 30.5 | 19.3 | 40.8 | 24 | 48.5 | 28.2 | 27.5 | 41.4 | 
18 | 6.7 | inactive | 13.3 | CCCCc1cc2nn(-c3ccccc3)cc2cn1 | 12.8 | 31.1 | 37.7 | 30.3 | 36 | 24.8 | 33.7 | 62.3 | 
19 | 6.9 | inactive | 17 | CCCCCc1cc2nn(-c3ccccc3)cc2c(C)n1 | 28.3 | 31.1 | 28.3 | 18.1 | 50.2 | 21.8 | 31.7 | 49.9 | 
